pIC50: −log10 of the molar value. Residues, ends and D or L forms follow the SMILES beside them. *: point of attachment. Phenylacetyl(4-E-phenylazo) = O=C(Cc1ccc(/N=N/c2ccccc2)cc1)*; X1 = O=C(Cc1ccc(/N=N/c2ccc(O)cc2)cc1)*
Legend:
[1] = target: T1, NAD-dependent protein deacetylase sirtuin-1 (Homo sapiens, UniProt Q96EB6); assay: Inhibition of recombinant human C-terminal His6-tagged SIRT1 (Met1 to Ser747 residues) demyristoylase activity expressed in Escherichia coli using p53(Myr)-AMC as substrate measured after 3 hrs in presence of NAD+ and trypsin by fluorescence assay
T1 sequence (Q96EB6 whole entry): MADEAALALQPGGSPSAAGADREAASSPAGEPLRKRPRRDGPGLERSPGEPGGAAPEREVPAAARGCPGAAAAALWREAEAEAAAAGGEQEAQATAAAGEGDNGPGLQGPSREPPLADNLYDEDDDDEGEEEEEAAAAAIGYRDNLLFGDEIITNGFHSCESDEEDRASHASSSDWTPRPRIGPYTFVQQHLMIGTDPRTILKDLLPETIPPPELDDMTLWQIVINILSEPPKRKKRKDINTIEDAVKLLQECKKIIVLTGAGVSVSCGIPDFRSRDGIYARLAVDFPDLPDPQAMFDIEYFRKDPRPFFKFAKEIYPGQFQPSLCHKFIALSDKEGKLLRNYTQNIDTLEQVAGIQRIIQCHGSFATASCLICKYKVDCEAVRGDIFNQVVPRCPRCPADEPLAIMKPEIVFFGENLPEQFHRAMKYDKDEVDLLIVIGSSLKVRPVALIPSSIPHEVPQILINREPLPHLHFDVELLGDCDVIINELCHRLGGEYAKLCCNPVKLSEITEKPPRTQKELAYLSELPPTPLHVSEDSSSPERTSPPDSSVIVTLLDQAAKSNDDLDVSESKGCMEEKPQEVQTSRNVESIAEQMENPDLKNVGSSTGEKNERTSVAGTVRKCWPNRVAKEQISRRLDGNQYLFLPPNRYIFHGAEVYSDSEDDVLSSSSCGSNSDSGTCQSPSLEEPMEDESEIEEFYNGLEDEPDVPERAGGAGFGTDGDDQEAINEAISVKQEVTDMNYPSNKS
Summary of the method: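 SIRT1 at 14 nM final with 50 μM p53(Myr)-AMC and 500 μM NAD⁺ in Tris-HCl pH 8.0/NaCl/DTT/Triton buffer, 0.5% DMSO, 3 h at room temperature. Trypsin (100 nM final) plus nicotinamide (1 mM final) then added. Fluorescence Ex 355/Em 460 nm read every 5 min for 20 min at 37 °C. n = 3.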

[2] = target: T1, NAD-dependent protein deacetylase sirtuin-1; assay: Inhibition of recombinant human C-terminal His6-tagged SIRT1 (Met1 to Ser747 residues) defatty-acylase activity expressed in Escherichia coli using SFP3 as substrate measured at 5 mins interval for 60 mins in presence of NAD+ by fluorescence assay
[3] = target: T2, NAD-dependent protein deacetylase sirtuin-2 (Homo sapiens, UniProt Q8IXJ6); assay: Inhibition of recombinant human SIRT2 defatty-acylase activity using SFP3 as substrate measured at 5 mins interval for 60 mins in presence of NAD+ by fluorescence assay
T2 sequence (Q8IXJ6 whole entry): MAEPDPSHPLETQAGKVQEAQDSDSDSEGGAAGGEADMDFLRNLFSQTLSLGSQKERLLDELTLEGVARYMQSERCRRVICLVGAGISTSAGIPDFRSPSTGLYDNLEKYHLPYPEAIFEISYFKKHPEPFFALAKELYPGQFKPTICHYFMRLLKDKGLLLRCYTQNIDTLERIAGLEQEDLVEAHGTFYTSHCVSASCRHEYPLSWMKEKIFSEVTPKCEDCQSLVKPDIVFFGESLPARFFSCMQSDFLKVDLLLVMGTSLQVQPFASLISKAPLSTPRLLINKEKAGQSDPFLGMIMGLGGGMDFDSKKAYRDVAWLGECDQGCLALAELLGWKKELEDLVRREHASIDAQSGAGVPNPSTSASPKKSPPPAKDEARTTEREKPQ

[4] = target: T2, NAD-dependent protein deacetylase sirtuin-2; assay: Inhibition of recombinant human SIRT2 deacylation activity using Fluor de Lys Sirt2 as substrate measured at 5 mins interval for 30 mins in presence of NAD+ by fluorescence assay
[5] = target: T3, NAD-dependent protein deacetylase sirtuin-3, mitochondrial (Homo sapiens, UniProt Q9NTG7); assay: Inhibition of recombinant human SIRT3 (118 to 399 residues) defatty-acylase activity expressed in Escherichia coli using SFP3 as substrate measured at 5 mins interval for 60 mins in presence of NAD+ by fluorescence assay
T3 sequence (Q9NTG7 whole entry): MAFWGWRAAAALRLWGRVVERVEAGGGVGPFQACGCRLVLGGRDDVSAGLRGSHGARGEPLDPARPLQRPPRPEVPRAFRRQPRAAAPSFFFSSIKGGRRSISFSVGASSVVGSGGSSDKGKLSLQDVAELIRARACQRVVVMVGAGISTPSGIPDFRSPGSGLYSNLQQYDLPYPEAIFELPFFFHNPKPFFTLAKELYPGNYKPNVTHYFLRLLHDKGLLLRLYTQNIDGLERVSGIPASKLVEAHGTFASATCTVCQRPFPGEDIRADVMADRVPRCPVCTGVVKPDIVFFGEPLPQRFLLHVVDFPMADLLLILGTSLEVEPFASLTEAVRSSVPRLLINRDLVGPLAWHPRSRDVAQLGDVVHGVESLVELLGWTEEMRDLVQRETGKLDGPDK

[6] = target: T2, NAD-dependent protein deacetylase sirtuin-2; assay: Inhibition of recombinant human SIRT2 demyristoylase activity using p53(Myr)-AMC as substrate measured after 3 hrs in presence of NAD+ and trypsin by fluorescence assay
[7] = target: T3, NAD-dependent protein deacetylase sirtuin-3, mitochondrial; assay: Inhibition of recombinant human SIRT3 (118 to 399 residues) demyristoylase activity expressed in Escherichia coli using p53(Myr)-AMC as substrate measured after 3 hrs in presence of NAD+ and trypsin by fluorescence assay

Row | pIC50 [1] | pIC50 [2] | pIC50 [3] | pIC50 [4] | pIC50 [5] | pIC50 [6] | pIC50 [7] | Compound
1 | < 5.00 | < 5.00 | – | – | – | – | – | Cc1cc(C)nc(SCC(=O)Nc2ncc(Cc3cccc4ccccc34)s2)n1
2 | – | – | < 5.70 | < 6.00 | – | – | – | CCCCCCCCCCCCCC(=O)NCCCC[C@H](NC(=O)OCc1ccccc1)C(=O)Nc1ccccc1
3 | – | – | < 5.70 | 6.72 | – | – | – | C[C@H](NC(=O)[C@H](CCCCNC(=O)Cc1ccc(/N=N/c2ccc(O)cc2)cc1)NC(=O)OCc1ccccc1)C(N)=O
4 | – | < 5.70 | < 5.70 | 6.40 | < 5.70 | < 5.70 | – | C[C@H](NC(=O)[C@H](CCCCNC(=O)Cc1ccc(/N=N/c2ccc(OCCc3ccccc3)cc2)cc1)NC(=O)OCc1ccccc1)C(N)=O
5 | – | – | < 5.70 | 6.72 | – | – | – | C[C@H](NC(=O)[C@H](CCCCNC(=O)Cc1ccc(/N=N/c2ccc(OCc3ccccc3)cc2)cc1)NC(=O)OCc1ccccc1)C(N)=O
6 | 7.08 | 6.57 | 7.20 | 6.96 | – | 6.60 | – | CC[C@H](C)[C@H](NC(C)=O)C(=O)N[C@@H](CCCCNC(=O)Cc1ccc(/N=N/c2ccccc2)cc1)C(=O)N[C@@H](CCCNC(=N)N)C(N)=O
7 | 7.15 | 7.32 | 7.72 | 6.74 | 7.11 | 7.29 | 6.47 | CC[C@H](C)[C@H](NC(=O)[C@H](CCCNC(=N)N)NC(C)=O)C(=O)N[C@@H](CCCCNC(=O)Cc1ccc(/N=N/c2ccccc2)cc1)C(=O)N[C@@H](CCCNC(=N)N)C(=O)N[C@@H](Cc1ccc(O)cc1)C(N)=O (Ac-RIK(Phenylacetyl(4-E-phenylazo))RY-NH2)
8 | 7.30 | 6.92 | 7.72 | 6.96 | 7.26 | 7.36 | 6.72 | CC[C@H](C)[C@H](NC(=O)[C@H](CCCNC(=N)N)NC(C)=O)C(=O)N[C@@H](CCCCNC(=O)Cc1ccc(/N=N/c2ccc(O)cc2)cc1)C(=O)N[C@@H](CCCNC(=N)N)C(=O)N[C@@H](Cc1ccc(O)cc1)C(N)=O (Ac-RIK(X1)RY-NH2)

Source: ChEMBL document CHEMBL4304758, “Development of Peptide-Based Sirtuin Defatty-Acylase Inhibitors Identified by the Fluorescence Probe, SFP3, That Can Efficiently Measure Defatty-Acylase Activity of Sirtuin” (J Med Chem, 2019)
